≈ marks a conversion by molar mass, not a printed value. Calls of active or inactive are those of the source. No cut-off for these calls is given here.
Columns and labels:
[1] = tested on: Plasma; assay: Protein binding in Sprague-Dawley rat plasma up to 30 ug/ml after 2 hrs by HPLC analysis; type: ADME, cell-free
Outline: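 Heparinized arterial plasma from male and female Sprague-Dawley rats incubated with compound at final 30, 20 or 5 μg/mL, 37 °C for 2 h. Free drug separated by 30 kD ultrafiltration (2000 g, 4 °C, 15 min) and measured by HPLC with UV 251 nm; binding = (Dt − Df)/Dt × 100%.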

[2] = Cytotoxicity against human H9 cells assessed as reduction in cell viability after 7 days by MTT assay; type: cell-based
Outline: (§1)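 MTT viability assay. H9 at 4×10^4 cells/well or PHA-stimulated PBMCs at 5×10^5 cells/well were incubated with serially diluted compound at 37 °C, 5% CO2 for seven days before MTT read-out. CC50 was calculated; mean ± standard deviation of three separate experiments.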

[3] = tested on: Human immunodeficiency virus 1; assay: Antiviral activity against HIV1 subtype B NL4-3 infected in human H9 cells assessed as reduction in p24 level after 7 days by ELISA; type: functional, cell-based; conditions: Human immunodeficiency virus 1, subtype B NL4-3, H9, 168 h
Outline: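 H9 cells infected with NL4-3 at MOI 0.03 for 2 h, washed three times, then seeded at 4×10^4 cells/well with serially diluted compound. Incubated 7 days; supernatant p24 measured by in-house ELISA and EC50 calculated. Three separate experiments, mean ± standard deviation.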

[4] = Therapeutic index, ratio of CC50 for human H9 cells to EC50 for HIV1 subtype B NL4-3 infected in human H9 cells
Outline: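 Ratio of CC50 to EC50, both measured in H9 cells: MTT cytotoxicity over seven days, and p24 ELISA after 7 days of NL4-3 infection at MOI 0.03.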

[5] = tested on: Human immunodeficiency virus 1; assay: Inhibition of HIV1 Vif expressed in TREX-hVif-15 cells co-expressing EYFP-N1-tagged human A3G assessed as reduction in Vif-mediated A3G degradation after 48 hrs by flow cytometry; type: cell-based
Outline: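 TREX-hvif-15 cells, in which Vif is under Tet-On control, were plated at 2×10^5 cells/well and grown overnight. At about 80% confluence they were transfected with EYFP-N1-hA3G. After 6 h the cells were washed, and compounds at varied concentrations were added together with doxycycline to induce Vif. Cells were trypsin-harvested 48 h post-transfection, and EYFP-positive cells were measured by flow cytometry. The no-Vif condition was set to 100%.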

[6] = tested on: Human immunodeficiency virus 1; assay: Inhibition of HIV1 Vif expressed in TREX-hVif-15 cells co-expressing HA-tagged A3G assessed as reduction in Vif-mediated A3G degradation by measuring increase in A3G expression after 48 hrs by Western blot method; type: cell-based
Outline: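 TREX-hvif-15 cells were plated at 2×10^5 cells/well and transfected at about 80% confluence with pcDNA3.1-APOBEC3G-HA. At 6 h they were washed and given fresh DMEM/10% FBS, graded compound concentrations, and 0.1 µg/mL doxycycline to induce Vif. Total protein was extracted 48 h post-transfection, and HA tag, Vif and β-actin were read by western blot.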

[7] = Cytotoxicity against human PBMC assessed as reduction in cell viability after 7 days by MTT assay; type: cell-based; outline: as §1
[8] = tested on: Human immunodeficiency virus 1; assay: Antiviral activity against HIV1 subtype B/C isolate KM018 infected in human PBMC assessed as reduction in p24 level after 7 days by ELISA; type: functional; conditions: Human immunodeficiency virus 1, subtype B/C isolate KM018, 168 h
[9] = tested on: Human immunodeficiency virus 1; assay: Antiviral activity against HIV1 subtype B isolate SF162 infected in human PBMC assessed as reduction in p24 level after 7 days by ELISA; type: functional; conditions: Human immunodeficiency virus 1, subtype B isolate SF162, 168 h
[10] = tested on: Human immunodeficiency virus 1; assay: Antiviral activity against HIV1 subtype CRF01-AE isolate TC-1 infected in human PBMC assessed as assessed as reduction in p24 level after 7 days by ELISA; type: functional; conditions: Human immunodeficiency virus 1, subtype CRF01-AE isolate TC-1, 168 h
[11] = tested on: Human immunodeficiency virus 1; assay: Antiviral activity against HIV1 subtype CRF01-AE isolate WAN infected in human PBMC assessed as assessed as reduction in p24 level after 7 days by ELISA; type: functional; conditions: Human immunodeficiency virus 1, subtype CRF01-AE isolate WAN, 168 h
[12] = Aqueous solubility in water after 24 to 72 hrs by HPLC based shake flask method; type: physicochemical
Outline: (§2)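 Equilibrium shake-flask solubility: excess compound placed in water, methanol, ethanol, acetonitrile, ethyl acetate or acetone and shaken 24-72 h at 25 °C. Filtered through 0.22 μm membrane, diluted, and quantified by HPLC on a C18 column with methanol/water 70/30 mobile phase and UV 251 nm. n=3, mean ± SD.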

[13] = Solubility in methanol after 24 to 72 hrs by HPLC based shake flask method; type: physicochemical; outline: as §2
[14] = Solubility in ethanol after 24 to 72 hrs by HPLC based shake flask method; type: physicochemical; outline: as §2
[15] = Solubility in acetonitrile after 24 to 72 hrs by HPLC based shake flask method; type: physicochemical; outline: as §2
[16] = Solubility in ethylacetate after 24 to 72 hrs by HPLC based shake flask method; type: physicochemical; outline: as §2
[17] = Solubility in acetone after 24 to 72 hrs by HPLC based shake flask method; type: physicochemical; outline: as §2
[18] = tested on: Human immunodeficiency virus 1; assay: Inhibition of HIV1 NL4-3 Vif expressed in 293T cells co-expressing HA-tagged A3G assessed as reduction in Vif-mediated A3G degradation by measuring increase in A3G expression after 48 hrs by Western blot method; type: cell-based
Outline: (§3)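 293T cells were plated at 2×10^5 cells/well, grown overnight, and co-transfected at about 80% confluence with pcDNA3.1-APOBEC3G-HA and pNL4-3 (Lipofectamine 2000). Medium was replaced at 6 h with DMEM/10% FBS, then compounds were added at a range of concentrations for 48 h. HA tag, Vif, p24 and β-actin (internal control) in total lysates were read by western blot.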

[19] = tested on: Human immunodeficiency virus 1; assay: Antiviral activity against HIV1 NL4-3 infected in 293T cells expressing HA-tagged A3G assessed as reduction in Vif expression after 48 hrs by Western blot method; type: functional, cell-based; outline: as §3
[20] = 1-octanol/water partition co-efficient, log P of the compound after 2 hrs by shake-flask method; type: physicochemical
Outline: (§4)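 Octanol and water mutually pre-saturated 24 h at 37 °C; excess compound dissolved in octanol phase by sonication, centrifuged, supernatant mixed 1:1 (v/v) with aqueous phase. Shaken at 120 rpm, 37 °C for 2, 4 or 7 h; phases separated by centrifugation and quantified by HPLC, in triplicate. Log P = lg(Co/Cw).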

[21] = 1-octanol/water partition co-efficient, log P of the compound after 4 hrs by shake-flask method; type: physicochemical; outline: as §4
[22] = 1-octanol/water partition co-efficient, log P of the compound after 7 hrs by shake-flask method; type: physicochemical; outline: as §4
[23] = N-octanol/water partition co-efficient, log P of the compound in octanol to water phase ratio of 1:1 up to 7 hrs by shake-flask method; type: physicochemical
[24] = N-octanol/water partition co-efficient, log P of the compound in octanol to water phase ratio of 1:4 up to 7 hrs by shake-flask method; type: physicochemical
[25] = N-octanol/water partition co-efficient, log P of the compound in octanol to water phase ratio of 1:9 up to 7 hrs by shake-flask method; type: physicochemical
[26] = tested on: Human immunodeficiency virus 1; assay: Antiviral activity against HIV1 isolate TC-1 infected in human PBMC assessed as inhibition of p24 expression up to 20 uM after 7 days by Western blot method
[27] = tested on: Human immunodeficiency virus 1; assay: Antiviral activity against HIV1 isolate TC-1 infected in human PBMC expressing HA-tagged A3G assessed as downregulation of Vif expression after 7 days by Western blot method
[28] = tested on: Human immunodeficiency virus 1; assay: Inhibition of HIV1 isolate TC-1 Vif infected in […]-stimulated human PBMC expressing HA-tagged A3G assessed as reduction in Vif-mediated A3G degradation up to 20 uM after 7 days by Western blot method
[29] = Stability of the compound in pH 4 buffer solution at 100 uM after 180 hrs by HPLC analysis; type: physicochemical; conditions: read-out: Stability
[30] = Stability of the compound in pH 7 buffer solution at 100 uM up to 168 hrs by HPLC analysis; type: physicochemical; conditions: pH 7, 168 h
Outline: (§5)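 Compound added to pH 4, 7 or 9 buffers at 100 μM final and shaken at 100 rpm, 37 °C. Sampled at 0–168 h (pH 4 and 7) or 0–15 h (pH 9) and analysed by HPLC on C18 with acetonitrile/water containing 0.1% triethylamine (70/30) and UV 248 nm.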

[31] = Drug degradation in pH 9 buffer solution at 100 uM after 15 hrs by HPLC analysis; outline: as §5
[32] = tested on: Liver; assay: Prodrug activation in human liver microsomes assessed as 2-Amino-N-(2-methoxyphenyl)-6-((4-nitrophenyl)sulfonyl)benzamide formation at 1.5 mg/ml after 20 mins in presence of NADPH by HPLC analysis; type: microsome
Outline: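 Prodrug (1.5 mg/mL stock, 1.5 μL) incubated with human liver microsomes in 0.1 M phosphate buffer pH 7.4 with NADPH-generating system at 37 °C for 0, 5, 10, 15, 20 and 40 min. Stopped with methanol, centrifuged, supernatant dried under nitrogen, redissolved in mobile phase, analysed by HPLC and HPLC-MS.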

For `COc1ccccc1NC(=O)c1c(N)cccc1S(=O)(=O)c1ccc([N+](=O)[O-])cc1`, the PPB [1] was “Active”, the CC50 at 168 h [2] was ≥ 462 µM and the EC50 [3] was 1.4 to 1.54 µM. The “Ratio CC50/EC50” value [4] was 300, the inhibition [5] was “Dose-dependent effect” and the inhibition [6] was “Dose-dependent effect”. The CC50 at 168 h [7] was > 468 µM, the EC50 [8] was 17.8 µM and the EC50 [9] was 17.8 µM. The EC50 [10] was 0.522 µM, the EC50 [11] was 2.95 µM and the solubility thermodynamic [12] was 0.66 µg/mL (≈ 0.00154 mM). It also gave a solubility thermodynamic [13] of 814 µg/mL (≈ 1.9 mM), a solubility thermodynamic [14] of 284 µg/mL (≈ 0.664 mM) and a solubility thermodynamic [15] of 9090 µg/mL (≈ 21.3 mM). For the same compound, the solubility thermodynamic [16] was 4380 µg/mL (≈ 10.2 mM), the solubility thermodynamic [17] was 22400 µg/mL (≈ 52.4 mM) and the inhibition [18] was “Dose-dependent effect”. For the same compound, the Activity [19] was “Dose-dependent effect”, the logP at 2 h [20] was 2.41 and the logP at 4 h [21] was 2.4. The logP at 7 h [22] was 2.4, the logP at 7 h [23] was 2.4 and the logP at 7 h [24] was 2.53. The logP at 7 h [25] was 2.55, the inhibition [26] was “Active” and the Activity [27] was “Active”. The inhibition [28] was “Active”.
`COc1ccccc1NC(=O)c1c(NC(=O)CN)cccc1S(=O)(=O)c1ccc([N+](=O)[O-])cc1` showed a remaining at 180 h, 100 µM [29] of 50%, a CC50 at 168 h [2] of 196 µM and an EC50 [3] of 0.248 µM. The “Ratio CC50/EC50” value [4] was 790, the solubility thermodynamic [12] was 1730 µg/mL (≈ 3.57 mM) and the Stability [30] was “Stable”. The Drug degradation [31] was > 90% and the Drug metabolism [32] was “Metabolite_Detected”.

From ChEMBL document CHEMBL4007447, “Synthesis, biological evaluation and molecular docking study of N-(2-methoxyphenyl)-6-((4-nitrophenyl)sulfonyl)benzamide derivatives as potent HIV-1 Vif antagonists” (Eur J Med Chem, 2017)
